Experimental data collected from several papers.
Lines come from different studies, so protocols differ.

CN(C)C(=O)c1cc2cnc(Nc3ccc(-c4ccc5c(=O)cc(N6CCOCC6)oc5c4)cc3)nc2n1C1CCCC1.Cl  Cmax (BALB/c mouse, plasma; intravenous, 2 mg/kg): 3690 ng/mL
COC1=CC(c2ccc[nH]2)=N/C1=C\c1cc(Cc2ccc(OC(F)(F)F)cc2)c(C)[nH]1.Cl  Cmax (male CD-1 mouse, plasma; oral, 40 mg/kg, single dose): 161 ng/mL
NCc1ccc(-c2nn(Cc3ccccc3)c3ccccc23)o1  Cmax (male CD-1 mouse, plasma; oral, 10 mg/kg): 395 ng/mL
Cc1ncsc1-c1ccc([C@H](C)NC(=O)[C@@H]2C[C@@H](O)CN2C(=O)[C@@H](NC(=O)CCCCCCCCCCC(=O)NCCCn2cc(-c3ccc4c(c3)CCN4C(=O)Cc3cccc(OC(F)(F)F)c3)c3c(N)ncnc32)C(C)(C)C)cc1  Cmax (mouse, plasma; intravenous, 1 mg/kg): 2330 ng/mL
Cc1cc(-c2ccnc3[nH]cc(F)c23)cc(F)c1[C@@]1(O)[C@H](C)CN(C(=O)CN)C[C@@H]1C  Cmax (male CD-1 mouse, plasma; oral, 3 mg/kg): 1260 ng/mL
Cc1ncsc1-c1ccc([C@H](C)NC(=O)[C@@H]2C[C@@H](O)CN2C(=O)[C@@H](NC(=O)CCCCCCCCC(=O)N2CCC(n3cc(-c4ccc5c(c4)CCN5C(=O)Cc4cccc(OC(F)(F)F)c4)c4c(N)ncnc43)CC2)C(C)(C)C)cc1  Cmax (male C57BL/6 mouse, plasma; intravenous, 1 mg/kg): 3420 ng/mL
O=C1CCC(N2Cc3cc(C4CCN(Cc5ccccc5)CC4)ccc3C2=O)C(=O)N1 (stereo not drawn)  Cmax (male CD-1 mouse, plasma; intravenous, 1 mg/kg): 204 ng/mL
Cc1cc(-c2ccnc3[nH]cc(F)c23)cc(F)c1[C@@]1(O)[C@H](C)CN(C2CCS(=O)(=O)CC2)C[C@@H]1C  Cmax (male CD-1 mouse, plasma; intravenous, 1 mg/kg): 1620 ng/mL
Cc1ccc(OCC(=O)N[C@@H](Cc2c[nH]c3ccccc23)C(=O)OC(C)C)cc1  Cmax (male Sprague-Dawley mouse, plasma; oral, 20 mg/kg): 2560 ng/mL
COc1cc(C2C3=C(COC3=O)N(CCO)c3cc4c(cc32)CCC4)cc(OC)c1OC (stereo not drawn)  Cmax (female C57BL/6 mouse, plasma; intraperitoneal, 50 mg/kg): 1040 ng/mL
OCc1nc2ccc(NCc3ccc(C(F)(F)F)cc3)cc2[nH]1  Cmax (male BALB/c mouse, plasma; intravenous, 1 mg/kg): 378 ng/mL
Cc1ncsc1-c1ccc([C@H](C)NC(=O)[C@@H]2C[C@@H](O)CN2C(=O)[C@@H](NC(=O)CCc2ccc(C#Cc3ccc(C(=O)NCCCn4cc(-c5ccc6c(c5)CCN6C(=O)Cc5cccc(OC(F)(F)F)c5)c5c(N)ncnc54)cc3)cn2)C(C)(C)C)cc1  Cmax (male C57BL/6 mouse, plasma; intravenous, 1 mg/kg): 11900 ng/mL
COc1cccc2c(N3CCC(CCP(=O)(O)O)CC3)ncnc12  Cmax (female BALB/c mouse, serum; subcutaneous, 50 mg/kg, tumour-bearing): 23000 ng/mL
CC(C)(C)c1sc2ncnc(Oc3c(F)cccc3OC(F)(F)F)c2c1-c1ccc(Cl)cc1  Cmax (mouse, plasma; intravenous, 1 mg/kg, single dose): 2560 ng/mL
OCc1ccc(-c2nn(Cc3ccccc3)c3ccccc23)o1  Cmax (male CD-1 mouse, plasma; oral, 10 mg/kg): 220 ng/mL
C=CCn1c(=O)c2cnc(Nc3ccc(N4CCN(C)CC4)cc3)nc2n1-c1ccc2c(n1)[C@@](O)(CC)CC2  Cmax (mouse, plasma; oral, 60 mg/kg): 10.5 µM
Cc1nc2ccc(OCc3ccc(C(F)(F)F)cc3)cc2[nH]1  Cmax (male BALB/c mouse, plasma; oral, 10 mg/kg): 5890 ng/mL
NCc1ccc(-c2nn(Cc3ccncc3)c3ccccc23)o1  Cmax (male CD-1 mouse, plasma; intraperitoneal, 30 mg/kg): 1150 ng/mL
COC1=CC(c2ccc[nH]2)=N/C1=C\c1[nH]c(Cc2ccc(OC(F)(F)F)cc2)cc1Cc1ccc(OC(F)(F)F)cc1  Cmax (male CD-1 mouse, plasma; oral, 40 mg/kg, single dose): 3950 ng/mL
Cc1ccc(N(c2ccc(NC(=O)CN(C)c3ccccc3N3CCCC3=O)cc2)C(C)C)cc1  Cmax (male CD-1 mouse, plasma; oral, 20 mg/kg): 1000 ng/mL
CCOC(=O)c1c(NC(=O)CNC(C)C)sc2c1CCCCC2  Cmax (male mouse, plasma; intraperitoneal, 100 mg/kg, single dose): 6340 ng/mL
